This note sets out measurements from ChEMBL document CHEMBL1145048, “Functionalized glycomers as growth inhibitors and inducers of apoptosis in human glioblastoma cells” (J Med Chem, 2003).

The nature of experiment [1]: Efficacy index was evaluated as ratio of inhibition of DNA synthesis (3HT incorporation) to inhibition of growth(MTT) for human glioblastoma LN18 cells at 4.5 uM concentration. The experiment is classed as functional, cell-based. In outline:
(§1)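 Cells grown 24 h with FCS, then deprived of FCS for 10 h, then exposed to glycomers for 12 h. In adherent cells, MTT reduction (540 nm), [3H]-thymidine incorporation (cpm) and nucleosome-fragment apoptosis index (treated vs control) were measured. Efficacy index = ratio of thymidine incorporation or apoptosis index to MTT reduction.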

Experiment [2] in a line: Apoptosis index was determined against human glioblastoma LN18 cells at concentration of 11 uM after total exposure time of 15 hours. The class given is functional, cell-based. In outline:
(§2)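 Cells seeded to half confluence in DMEM-10% FCS for 24 h, then held 24 h without FCS before glycomer addition in serum-free medium. At the end of the incubation, histone-associated DNA fragments (mono- and oligonucleosomes) in still-adherent cells were measured by photometric ELISA (absorbance 405 nm). Apoptosis index = absorbance of treated / untreated wells, untreated set at 1.00. Done in triplicate.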

Experiment [3] in a line: Efficacy index was evaluated as ratio of apoptosis index to MTT reduction for human glioblastoma LN18 cells at 4.5 uM concentration. The experiment is classed as functional, cell-based. In outline: as §1
On the technique in general: Tetrazolium dyes change colour on reduction, which living cells bring about.

Experiment [4] in a line: Efficacy index was evaluated as ratio of inhibition of DNA synthesis (3HT incorporation) to inhibition of growth(MTT) for human glioblastoma LN18 cells at 22.5 uM concentration. The class given is functional, cell-based. In outline: as §1
Experiment [5] in a line: Efficacy index was evaluated as ratio of apoptosis index to MTT reduction for human glioblastoma LNZ308 cells at 11.3 uM concentration. The class given is functional, cell-based. In outline:
as §1

A short description of experiment [6]: Efficacy index was evaluated as ratio of inhibition of DNA synthesis (3HT incorporation) to inhibition of growth(MTT) for human glioblastoma LN18 cells at 0 uM concentration. The experiment is classed as functional, cell-based. In outline:
as §1

Experiment [7] is described as follows: Efficacy index was evaluated as ratio of inhibition of DNA synthesis (3HT incorporation) to inhibition of growth(MTT) for human glioblastoma LNZ308 cells at 11.3 uM concentration. The experiment is classed as functional, cell-based. In outline: as §1
The nature of experiment [8]: Efficacy index was evaluated as ratio of apoptosis index to MTT reduction for human glioblastoma LN18 cells at 11.3 uM concentration. The experiment is classed as functional, cell-based. In outline: as §1
Experiment [9] is described as follows: Efficacy index was evaluated as ratio of inhibition of DNA synthesis (3HT incorporation) to inhibition of growth(MTT) for human glioblastoma LNZ308 cells at 22.5 uM concentration. The class given is functional, cell-based. In outline:
as §1

Experiment [10] in a line: Efficacy index was evaluated as ratio of apoptosis index to MTT reduction for human glioblastoma LNZ308 cells at 4.5 uM concentration. The experiment is classed as functional, cell-based. In outline:
as §1

A short description of experiment [11]: Efficacy index was evaluated as ratio of apoptosis index to MTT reduction for human glioblastoma LNZ308 cells at 0 uM concentration. The class given is functional, cell-based. In outline:
as §1

Experiment [12] can be described thus: Efficacy index was evaluated as ratio of inhibition of DNA synthesis (3HT incorporation) to inhibition of growth(MTT) for human glioblastoma LN18 cells at 11.3 uM concentration. The experiment is classed as functional, cell-based. In outline:
as §1

Experiment [13] is described as follows: Apoptosis index was determined against human glioblastoma LNZ308 cells at concentration of 11 uM after total exposure time of 15 hours. The experiment is classed as functional, cell-based. In outline:
as §2

Experiment [14] in a line: Efficacy index was evaluated as ratio of apoptosis index to MTT reduction for human glioblastoma LN18 cells at 22.5 uM concentration. The class given is functional, cell-based. In outline:
as §1

The nature of experiment [15]: Efficacy index was evaluated as ratio of apoptosis index to MTT reduction for human glioblastoma LN18 cells at 0 uM concentration. The class given is functional, cell-based. In outline: as §1
Experiment [16] can be described thus: Efficacy index was evaluated as ratio of apoptosis index to MTT reduction for human glioblastoma LNZ308 cells at 22.5 uM concentration. The experiment is classed as functional, cell-based. In outline:
as §1

A short description of experiment [17]: Efficacy index was evaluated as ratio of inhibition of DNA synthesis (3HT incorporation) to inhibition of growth(MTT) for human glioblastoma LNZ308 cells at 0 uM concentration. The experiment is classed as functional, cell-based. In outline:
as §1

Experiment [18] can be described thus: Glycomer activity determined as growth inhibition of human glioblastoma LN18 cells. The class given is functional, cell-based. The note with it: Homo sapiens, LN-18. In outline: (§3)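 Cells grown 24 h with FCS, then 24 h without FCS, then exposed to glycomers at increasing concentrations in serum-free medium for 24 h. MTT at 0.2 mg/mL was added for the last 2 h, formazan was dissolved in 0.1 N HCl/2-propanol and read at 540 nm. Growth inhibition = treated/control MTT reduction. IC50 is the concentration giving 50% inhibition from dose–response curves. Triplicate, mean ± SD.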

Experiment [19] can be described thus: Apoptosis index was determined against human glioblastoma LNZ308 cells at 16 uM and total exposure time of 10 hours. The experiment is classed as functional. In outline:
as §2

Experiment [20] is described as follows: Efficacy index was evaluated as ratio of inhibition of DNA synthesis (3HT incorporation) to inhibition of growth(MTT) for human glioblastoma LNZ308 cells at 4.5 uM concentration. The experiment is classed as functional, cell-based. In outline:
as §1

A short description of experiment [21]: Glycomer activity determined as growth inhibition of human glioblastoma LNZ308 cells. The experiment is classed as functional, cell-based. The settings on record: Homo sapiens, LNZ308. In outline: as §3
Experiment [22] in a line: Apoptosis index was determined against human glioblastoma LN18 cells at 16 uM after total exposure of 10 hours. The class given is functional. In outline: as §2
The nature of experiment [23]: Apoptosis index was determined against human glioblastoma LN18 cells at 25 uM after total exposure time of 24 hours. The class given is functional. In outline: as §2
Experiment [24] can be described thus: Apoptosis index was determined against human glioblastoma LNZ308 cells at 25 uM after total exposure time of 24 hours. The class given is functional. In outline: as §2
Experiment [25] can be described thus: Apoptosis index was determined against human glioblastoma LNZ308 cells at concentration of 25 uM after otal exposure time of 24 hours. The class given is functional, cell-based. In outline: as §2
The nature of experiment [26]: Apoptosis index was determined against human glioblastoma LN18 cells at concentration of 25 uM after total exposure time of 24 hours. The experiment is classed as functional, cell-based. In outline: as §2
A short description of experiment [27]: Apoptosis index was determined against human glioblastoma LNZ308 cells at concentration of 25 uM after total exposure time of 24 hours. The class given is functional, cell-based. In outline:
as §2

The structures appear in SMILES notation.

Take `C=CCOC1C(O)C(CNS(=O)(=O)c2cccc(C(F)(F)F)c2)OC(Oc2ccc(I)cc2)C1OC(=O)CC` (stereo not given): the Efficacy index in experiment [1] came out at 3.11; in [3], 0.88; in [4], 0.47; in experiment [5], 1.81; in experiment [6], 16.2; in experiment [7], 0.64. Moreover, the Efficacy index came to 1.63 in experiment [8]; 0.35 in [9]; 0.72 in experiment [10]; 0.95 in [11]; 0.07 in experiment [12]; 8.43 in [14]. Moreover, the Efficacy index in experiment [15] came out at 0.93; in [16], 6.18. The Apoptosis index in experiment [2] was found to be 0.98; in [13] it was 1.45.

The term IC50 denotes the midpoint of a concentration-inhibition curve. A lower IC50 goes with inhibition by little substance. As for `C=CCO[C@H]1[C@H](O)[C@H](COS(=O)(=O)c2cccc(C(F)(F)F)c2)O[C@@H](Oc2ccc(I)cc2)[C@H]1OC(=O)CC`, the Efficacy index is 4.87 in experiment [1]; 1.19 in experiment [3]; 0.3 in experiment [4]; 2.03 in experiment [5]; 16.2 in [6]; 1.23 in experiment [7]. The Efficacy index in experiment [8] came out at 3.51; in [17], 9.79; in experiment [9], 0.24; in experiment [10], 0.99; in [11], 0.95; in experiment [20] it was 5. Also, the Efficacy index in [12] is 0.23; in [14] it was 9.6; in experiment [15], 0.93; in experiment [16] it was 5.09. Besides, the 50% inhibitory concentration (IC50) was determined as 7 µM in experiment [18] and 11.5 µM in experiment [21]. Further, the Apoptosis index worked out at 8.97 in experiment [19] and 3.82 in experiment [22].

For the compound `C=CCO[C@H]1[C@H](O)[C@H](COS(=O)(=O)c2cccc(C(F)(F)F)c2)O[C@@H](Oc2ccc(I)cc2)[C@H]1OC(=O)C(C)C`, the Apoptosis index stood at 1.1 in experiment [23] and 1.09 in [24]. In addition, the IC50 in experiment [18] turned out to be 12.5 µM; in experiment [21] it was 8.5 µM.

`C=CCO[C@H]1[C@H](O)[C@H](COS(=O)(=O)c2cccc(C(F)(F)F)c2)O[C@@H](Oc2ccc(I)cc2)[C@H]1OC(=O)CCC` (stereo in doubt; 8c): the values for the Apoptosis index in experiment [25] and in experiment [26] were 0.41 and 0.44, respectively.

In the case of `C=CCO[C@H]1[C@H](O)[C@H](COCc2ccccc2)O[C@@H](Oc2ccc(I)cc2)[C@H]1OC(=O)CCC`, the Apoptosis index in experiment [27] was 2.27; in [26], 1.6. The IC50 in [18] was 7.5 µM; in experiment [21], 11.5 µM.

For `C=CCO[C@H]1[C@H](O)[C@H](COCc2ccccc2)O[C@@H](Oc2ccc(I)cc2)[C@H]1OC(=O)CC`, the Efficacy index in experiment [1] is 6.23; in [3], 1.92; in [4], 0.58; in experiment [5] it was 0.7; in experiment [6], 16.2; in experiment [7], 2.04. For the same compound, the Efficacy index in [8] stood at 4.85; in experiment [17], 9.79; in experiment [9] it was 0.34; in [10], 0.62; in experiment [11], 0.95; in experiment [12], 0.09. Moreover, the figures for the Efficacy index in [14], in experiment [15] and in experiment [16] were 8.3, 0.93 and 2.32, respectively. Also, the Apoptosis index in experiment [2] is 3.67; in experiment [13], 0.91. For the same compound, the IC50 turned out to be 11.5 µM in experiment [18] and 17.5 µM in [21].
